Source: ChEMBL document CHEMBL1128473, “[(Biaryloxy)alkyl]isoxazoles: picornavirus inhibitors” (J Med Chem, 1995)
≈ marks a conversion by molar mass, not a printed value.

Key:
[1] = test system: Human rhinovirus sp.; assay: Concentration inhibiting 50% of the serotypes tested to 50% of the viral concentration of untreated controls following 72 hr of exposure; type: functional
Procedure, shortened: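 Tissue culture infectious dose (TCID50) assay against a panel of 10 human rhinovirus serotypes. For each serotype, the viral concentration was compared with untreated controls after 72 h of compound exposure. MIC50 is the compound concentration at which half of the serotypes tested are reduced to 50% of the untreated-control viral concentration.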

[2] = test system: Human rhinovirus sp.; assay: Minimum inhibitory concentration on HRV serotype 38; type: functional
[3] = test system: Human rhinovirus sp.; assay: Minimum inhibitory concentration on HRV serotype 39; type: functional
[4] = test system: Human rhinovirus sp.; assay: Minimum inhibitory concentration on HRV serotype 49; type: functional
[5] = test system: Human rhinovirus sp.; assay: Minimum inhibitory concentration on HRV serotype 46; type: functional
[6] = test system: Human rhinovirus sp.; assay: Minimum inhibitory concentration on HRV serotype 62; type: functional
[7] = test system: Human rhinovirus sp.; assay: Minimum inhibitory concentration on HRV serotype 90; type: functional
Procedure, shortened: (§1)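 Tested in a tissue culture infectious dose (TCID50) assay with 72 h compound exposure. Activity is read as the concentration that holds virus to 50% of the titer of untreated controls.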

[8] = test system: Human rhinovirus sp.; assay: Minimum inhibitory concentration on HRV serotype 71; type: functional
[9] = test system: Human rhinovirus sp.; assay: Minimum inhibitory concentration on HRV serotype 66; type: functional
[10] = test system: Human rhinovirus sp.; assay: Minimum inhibitory concentration on HRV serotype 64; type: functional
[11] = test system: Human rhinovirus sp.; assay: Minimum inhibitory concentration on HRV serotype 73; type: functional
[12] = test system: Human rhinovirus sp.; assay: Minimum inhibitory concentration on HRV serotype 32; type: functional
[13] = test system: Human rhinovirus sp.; assay: Minimum inhibitory concentration on HRV serotype 80; type: functional; procedure, shortened: as §1
[14] = test system: Human rhinovirus sp.; assay: Minimum inhibitory concentration on HRV serotype 88; type: functional; procedure, shortened: as §1
[15] = test system: Human rhinovirus sp.; assay: Minimum inhibitory concentration on HRV serotype 1A; type: functional
[16] = test system: Human rhinovirus sp.; assay: Minimum inhibitory concentration on HRV serotype 57; type: functional
[17] = test system: Human rhinovirus sp.; assay: Minimum inhibitory concentration on HRV serotype 85; type: functional; procedure, shortened: as §1
[18] = test system: Human rhinovirus sp.; assay: Minimum inhibitory concentration on HRV serotype 44; type: functional
[19] = test system: Human rhinovirus sp.; assay: Minimum inhibitory concentration on HRV serotype 67; type: functional
[20] = test system: Human rhinovirus sp.; assay: Minimum inhibitory concentration on HRV serotype 47; type: functional
[21] = test system: Human rhinovirus sp.; assay: Minimum inhibitory concentration on HRV serotype 35; type: functional
[22] = test system: Human rhinovirus sp.; assay: Minimum inhibitory concentration on HRV serotype 50; type: functional
[23] = test system: Human rhinovirus sp.; assay: Minimum inhibitory concentration on HRV serotype 16; type: functional
[24] = test system: Human rhinovirus sp.; assay: Minimum inhibitory concentration on HRV serotype 20; type: functional
[25] = test system: Human rhinovirus sp.; assay: Minimum inhibitory concentration on HRV serotype 36; type: functional
[26] = test system: Human rhinovirus sp.; assay: Minimum inhibitory concentration on HRV serotype 23; type: functional
[27] = test system: Human rhinovirus sp.; assay: Minimum inhibitory concentration on HRV serotype 25; type: functional
[28] = test system: Human rhinovirus sp.; assay: Minimum inhibitory concentration on HRV serotype 34; type: functional
[29] = test system: Human rhinovirus sp.; assay: Minimum inhibitory concentration on HRV serotype 76; type: functional; procedure, shortened: as §1
[30] = test system: Human rhinovirus sp.; assay: Minimum inhibitory concentration on HRV serotype 78; type: functional; procedure, shortened: as §1
[31] = test system: Human rhinovirus sp.; assay: Minimum inhibitory concentration on HRV serotype 1B; type: functional
[32] = test system: Human rhinovirus sp.; assay: Minimum inhibitory concentration on HRV serotype 11; type: functional
[33] = test system: Human rhinovirus sp.; assay: Minimum inhibitory concentration on HRV serotype 9; type: functional; procedure, shortened: as §1
[34] = test system: Human rhinovirus sp.; assay: Minimum inhibitory concentration on HRV serotype 51; type: functional
[35] = test system: Human rhinovirus sp.; assay: Minimum inhibitory concentration on HRV serotype 68; type: functional
[36] = test system: Human rhinovirus sp.; assay: Minimum inhibitory concentration on HRV serotype 22; type: functional
[37] = test system: Human rhinovirus sp.; assay: Minimum inhibitory concentration on HRV serotype 63; type: functional
[38] = test system: Human rhinovirus sp.; assay: Minimum inhibitory concentration on HRV serotype 21; type: functional
[39] = test system: Human rhinovirus sp.; assay: Minimum inhibitory concentration on HRV serotype 89; type: functional; procedure, shortened: as §1
[40] = test system: Human rhinovirus sp.; assay: Minimum inhibitory concentration on HRV serotype 96; type: functional; procedure, shortened: as §1
[41] = test system: Human rhinovirus sp.; assay: Minimum inhibitory concentration on HRV serotype 15; type: functional
[42] = test system: Human rhinovirus sp.; assay: Minimum inhibitory concentration on HRV serotype 81; type: functional; procedure, shortened: as §1
[43] = test system: Human rhinovirus sp.; assay: Minimum inhibitory concentration on HRV serotype 43; type: functional
[44] = test system: Human rhinovirus sp.; assay: Minimum inhibitory concentration on HRV serotype 79; type: functional; procedure, shortened: as §1
[45] = test system: Human rhinovirus sp.; assay: Minimum inhibitory concentration on HRV serotype 83; type: functional; procedure, shortened: as §1
[46] = test system: Human rhinovirus sp.; assay: Minimum inhibitory concentration on HRV serotype 56; type: functional
[47] = test system: Human rhinovirus sp.; assay: Minimum inhibitory concentration on HRV serotype 28; type: functional
[48] = test system: Human rhinovirus sp.; assay: Minimum inhibitory concentration on HRV serotype 58; type: functional
[49] = test system: Human rhinovirus sp.; assay: Minimum inhibitory concentration on HRV serotype 2; type: functional
[50] = test system: Human rhinovirus sp.; assay: Minimum inhibitory concentration on HRV serotype 100; type: functional
[51] = test system: Human rhinovirus sp.; assay: Minimum inhibitory concentration on HRV serotype 24; type: functional
[52] = test system: Human rhinovirus sp.; assay: Minimum inhibitory concentration on HRV serotype 19; type: functional
[53] = test system: Human rhinovirus sp.; assay: Minimum inhibitory concentration on HRV serotype 84; type: functional; procedure, shortened: as §1
[54] = test system: Human rhinovirus sp.; assay: Minimum inhibitory concentration on HRV serotype 30; type: functional
[55] = test system: Human rhinovirus sp.; assay: Minimum inhibitory concentration on HRV serotype 75; type: functional
[56] = test system: Human rhinovirus sp.; assay: Minimum inhibitory concentration on HRV serotype 53; type: functional
[57] = test system: Human rhinovirus sp.; assay: Minimum inhibitory concentration on HRV serotype 40; type: functional
[58] = test system: Human rhinovirus sp.; assay: Minimum inhibitory concentration on HRV serotype 55; type: functional
[59] = test system: Human rhinovirus sp.; assay: Minimum inhibitory concentration on HRV serotype 33; type: functional
[60] = test system: Human rhinovirus sp.; assay: Minimum inhibitory concentration on HRV serotype 82; type: functional; procedure, shortened: as §1
[61] = test system: Human rhinovirus sp.; assay: Minimum inhibitory concentration on HRV serotype T39; type: functional; procedure, shortened: as §1
[62] = test system: Human rhinovirus sp.; assay: Minimum inhibitory concentration on HRV serotype 29; type: functional
[63] = test system: Human rhinovirus sp.; assay: Minimum inhibitory concentration on HRV serotype 92; type: functional; procedure, shortened: as §1
[64] = test system: Human rhinovirus sp.; assay: Minimum inhibitory concentration on HRV serotype 7; type: functional
[65] = test system: Human rhinovirus sp.; assay: Minimum inhibitory concentration on HRV serotype 61; type: functional
[66] = Metabolic stability expressed as half life values was monitored in vitro liver microsomal assay.; type: ADME, Microsome; details: liver microsomes

Cc1cc(CCCOc2c(C)cc(-c3ccccc3F)cc2C)on1
MIC50 [1]: 0.11 µM (≈ 0.0373 µg/mL)

Cc1cc(CCCOc2c(C)cc(-c3ccc(Cl)cc3)cc2C)on1
MIC50 [1]: 0.12 µM (≈ 0.0427 µg/mL)

Cc1cc(CCCOc2c(C)cc(-c3ccc(F)cc3)cc2C)on1
MIC [2]: 0.015 µg/mL (≈ 0.0442 µM)
MIC [3]: 0.078 µg/mL (≈ 0.23 µM)
MIC [4]: 0.037 µg/mL (≈ 0.109 µM)
MIC [5]: 0.058 µg/mL (≈ 0.171 µM)
MIC [6]: 0.154 µg/mL (≈ 0.454 µM)
MIC [7]: 0.024 µg/mL (≈ 0.0707 µM)
MIC [8]: 0.025 µg/mL (≈ 0.0737 µM)
MIC [9]: 0.161 µg/mL (≈ 0.474 µM)
MIC [10]: 0.07 µg/mL (≈ 0.206 µM)
MIC [11]: 0.049 µg/mL (≈ 0.144 µM)
MIC [12]: 0.098 µg/mL (≈ 0.289 µM)
MIC [13]: 0.031 µg/mL (≈ 0.0913 µM)
MIC [14]: 0.006 µg/mL (≈ 0.0177 µM)
MIC [15]: 0.155 µg/mL (≈ 0.457 µM)
MIC [16]: 0.024 µg/mL (≈ 0.0707 µM)
MIC [17]: 0.02 µg/mL (≈ 0.0589 µM)
MIC [18]: 0.033 µg/mL (≈ 0.0972 µM)
MIC [19]: 0.118 µg/mL (≈ 0.348 µM)
MIC [20]: 0.021 µg/mL (≈ 0.0619 µM)
MIC [21]: 0.021 µg/mL (≈ 0.0619 µM)
MIC [22]: 0.04 µg/mL (≈ 0.118 µM)
MIC [23]: 0.058 µg/mL (≈ 0.171 µM)
MIC [24]: 0.019 µg/mL (≈ 0.056 µM)
MIC [25]: 0.009 µg/mL (≈ 0.0265 µM)
MIC [26]: 0.046 µg/mL (≈ 0.136 µM)
MIC [27]: 0.077 µg/mL (≈ 0.227 µM)
MIC [28]: 0.02 µg/mL (≈ 0.0589 µM)
MIC [29]: 0.009 µg/mL (≈ 0.0265 µM)
MIC50 [1]: 0.11 µM (≈ 0.0373 µg/mL)
MIC [30]: 0.018 µg/mL (≈ 0.053 µM)
MIC [31]: 0.024 µg/mL (≈ 0.0707 µM)
MIC [32]: 0.007 µg/mL (≈ 0.0206 µM)
MIC [33]: 0.08 µg/mL (≈ 0.236 µM)
MIC [34]: 0.009 µg/mL (≈ 0.0265 µM)
MIC [35]: 0.009 µg/mL (≈ 0.0265 µM)
MIC [36]: 0.02 µg/mL (≈ 0.0589 µM)
MIC [37]: 0.139 µg/mL (≈ 0.41 µM)
MIC [38]: 0.009 µg/mL (≈ 0.0265 µM)
MIC [39]: 0.012 µg/mL (≈ 0.0354 µM)
MIC [40]: 0.031 µg/mL (≈ 0.0913 µM)
MIC [41]: 0.492 µg/mL (≈ 1.45 µM)
MIC [42]: 0.125 µg/mL (≈ 0.368 µM)
MIC [43]: 0.072 µg/mL (≈ 0.212 µM)
MIC [44]: 0.056 µg/mL (≈ 0.165 µM)
MIC [45]: 0.004 µg/mL (≈ 0.0118 µM)
MIC [46]: 0.038 µg/mL (≈ 0.112 µM)
MIC [47]: 0.14 µg/mL (≈ 0.412 µM)
MIC [48]: 0.013 µg/mL (≈ 0.0383 µM)
MIC [49]: 0.009 µg/mL (≈ 0.0265 µM)
MIC [50]: 0.12 µg/mL (≈ 0.354 µM)
MIC [51]: 0.036 µg/mL (≈ 0.106 µM)
MIC [52]: 0.03 µg/mL (≈ 0.0884 µM)
MIC [53]: 0.042 µg/mL (≈ 0.124 µM)
MIC [54]: 0.028 µg/mL (≈ 0.0825 µM)
MIC [55]: 0.037 µg/mL (≈ 0.109 µM)
MIC [56]: 0.889 µg/mL (≈ 2.62 µM)
MIC [57]: 0.033 µg/mL (≈ 0.0972 µM)
MIC [58]: 0.003 µg/mL (≈ 0.00884 µM)
MIC [59]: 0.019 µg/mL (≈ 0.056 µM)
MIC [60]: 0.187 µg/mL (≈ 0.551 µM)
MIC [61]: 0.035 µg/mL (≈ 0.103 µM)
MIC [62]: 0.03 µg/mL (≈ 0.0884 µM)
MIC [63]: 0.014 µg/mL (≈ 0.0412 µM)
MIC [64]: 0.006 µg/mL (≈ 0.0177 µM)
MIC [65]: 0.024 µg/mL (≈ 0.0707 µM)

Cc1cc(CCCOc2c(C)cc(-c3ccc(N(C)C)cc3)cc2C)on1
MIC50 [1]: 0.66 µM (≈ 0.241 µg/mL)

Cc1cc(CCCOc2c(C)cc(-c3cccc(F)c3)cc2C)on1
MIC50 [1]: 0.32 µM (≈ 0.109 µg/mL)

Cc1cc(CCCOc2c(C)cc(-c3cccc(O)c3)cc2C)on1
MIC50 [1]: 0.44 µM (≈ 0.148 µg/mL)

Cc1cccc(-c2cc(C)c(OCCCc3cc(C)no3)c(C)c2)c1
MIC50 [1]: 0.23 µM (≈ 0.0772 µg/mL)
half-life [66]: > 3.33 h

Cc1cc(CCCOc2c(C)cc(-c3ccc(O)cc3)cc2C)on1
MIC50 [1]: 0.77 µM (≈ 0.26 µg/mL)

Cc1cc(CCCOc2c(C)cc(-c3cccc(Cl)c3)cc2C)on1
MIC50 [1]: 0.27 µM (≈ 0.0961 µg/mL)

Cc1cc(CCCOc2c(C)cc(-c3ccccc3)cc2C)on1
MIC50 [1]: 0.16 µM (≈ 0.0514 µg/mL)
half-life [66]: > 3.33 h

Cc1ccc(-c2cc(C)c(OCCCc3cc(C)no3)c(C)c2)cc1
MIC50 [1]: 0.12 µM (≈ 0.0403 µg/mL)
half-life [66]: > 3.33 h
